# Experimental data published in ChEMBL document CHEMBL3526129, “Species differences in tissue distribution and enzyme activities of arylacetamide deacetylase in human, rat, and mouse” (Drug Metab Dispos, 2012).
# Tests used:
# [1] = Intrinsic clearance in human jejunum microsome at 0.05 to 4 mM; format: ADME; settings: jejunum microsomes
# Summary of the method: (§1)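 Phenacetin hydrolysis by tissue microsomes: 0.05–4 mM phenacetin with 0.4 mg/ml microsomal protein in 100 mM potassium phosphate (pH 7.4). p-Phenetidine formation was read within its linear time range. CLint was Vmax/Km, or the initial slope of velocity vs substrate when Km was high. Triplicate determinations. Human liver pooled (n=50), jejunum pooled (n=10), kidney and lung single donors.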
# [2] = Intrinsic clearance in rat Liver microsome at 0.05 to 4 mM; format: ADME; settings: liver microsomes, read-out: CLH; summary of the method: as §1
# [3] = Intrinsic clearance in mouse jejunum microsome at 0.05 to 4 mM; format: ADME; settings: jejunum microsomes
# [4] = Intrinsic clearance in rat kidney microsome at 0.05 to 4 mM; format: ADME; settings: kidney microsomes; summary of the method: as §1
# [5] = Intrinsic clearance in human lung microsome at 0.05 to 4 mM; format: ADME; settings: microsomes, 4000 µM; summary of the method: as §1
# [6] = target: T1, Arylacetamide deacetylase (Mus musculus, UniProt Q99PG0); assay: Ratio Vmax to Km in mouse recombinant AADAC; format: ADME
# T1 sequence (Q99PG0 whole entry): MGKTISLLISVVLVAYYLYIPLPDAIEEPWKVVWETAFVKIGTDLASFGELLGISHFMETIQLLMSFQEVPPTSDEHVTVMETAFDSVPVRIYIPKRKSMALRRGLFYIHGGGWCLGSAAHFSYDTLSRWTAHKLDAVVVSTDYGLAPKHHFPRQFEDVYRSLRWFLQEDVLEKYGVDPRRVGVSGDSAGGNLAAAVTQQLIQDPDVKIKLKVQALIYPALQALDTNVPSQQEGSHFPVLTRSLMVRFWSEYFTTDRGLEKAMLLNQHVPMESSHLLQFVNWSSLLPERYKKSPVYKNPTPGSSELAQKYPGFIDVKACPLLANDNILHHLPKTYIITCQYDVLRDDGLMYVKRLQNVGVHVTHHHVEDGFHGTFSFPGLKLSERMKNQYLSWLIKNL
# [7] = Intrinsic clearance in rat lung microsome at 0.05 to 4 mM; format: ADME; settings: lung microsomes
# [8] = target: T2, Arylacetamide deacetylase (Rattus norvegicus, UniProt Q9QZH8); assay: Ratio Vmax to Km in rat recombinant AADAC; format: ADME
# T2 sequence (Q9QZH8 whole entry): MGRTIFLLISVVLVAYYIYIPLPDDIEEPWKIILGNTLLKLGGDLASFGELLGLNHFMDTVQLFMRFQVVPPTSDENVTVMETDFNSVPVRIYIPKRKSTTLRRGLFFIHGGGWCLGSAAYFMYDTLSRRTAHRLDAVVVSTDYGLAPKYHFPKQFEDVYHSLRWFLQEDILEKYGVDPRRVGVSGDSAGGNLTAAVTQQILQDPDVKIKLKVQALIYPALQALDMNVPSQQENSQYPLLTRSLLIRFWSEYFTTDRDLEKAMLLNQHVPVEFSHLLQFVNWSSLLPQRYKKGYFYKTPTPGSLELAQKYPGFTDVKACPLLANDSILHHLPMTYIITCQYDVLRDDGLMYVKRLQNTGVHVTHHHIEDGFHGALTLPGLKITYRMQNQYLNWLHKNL
# [9] = Intrinsic clearance in mouse kidney microsome at 0.05 to 4 mM; format: ADME; settings: kidney microsomes; summary of the method: as §1
# [10] = Intrinsic clearance in rat jejunum microsome at 0.05 to 4 mM; format: ADME; settings: jejunum microsomes
# [11] = Intrinsic clearance in mouse Liver microsome at 0.05 to 4 mM; format: ADME; settings: liver microsomes, read-out: CLH; summary of the method: as §1
# Liver microsome = assay: Intrinsic clearance in human Liver microsome at 0.05 to 4 mM; format: ADME; settings: microsomes, 4000 µM; summary of the method: as §1
# [12] = Intrinsic clearance in human kidney microsome at 0.05 to 4 mM; format: ADME; settings: microsomes, 4000 µM; summary of the method: as §1
# [13] = target: T3, Arylacetamide deacetylase (Homo sapiens, UniProt P22760); assay: Ratio Vmax to Km in human recombinant AADAC; format: ADME
# T3 sequence (P22760 whole entry): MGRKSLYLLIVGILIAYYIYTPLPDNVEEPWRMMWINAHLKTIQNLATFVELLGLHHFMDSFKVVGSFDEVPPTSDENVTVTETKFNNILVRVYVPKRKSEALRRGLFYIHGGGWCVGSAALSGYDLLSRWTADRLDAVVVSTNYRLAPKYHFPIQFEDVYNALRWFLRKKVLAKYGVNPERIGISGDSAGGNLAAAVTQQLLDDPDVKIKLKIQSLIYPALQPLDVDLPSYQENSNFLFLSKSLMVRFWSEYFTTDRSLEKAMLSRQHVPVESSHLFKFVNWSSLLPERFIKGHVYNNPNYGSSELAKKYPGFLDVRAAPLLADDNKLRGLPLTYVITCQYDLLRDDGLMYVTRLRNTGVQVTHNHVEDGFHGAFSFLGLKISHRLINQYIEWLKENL
# [14] = Intrinsic clearance in rat Liver microsome at 0.025 to 0.75 mM; format: ADME; settings: liver microsomes, read-out: CLH
# Summary of the method: (§2)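 Flutamide hydrolysis to FLU-1 in 100 mM potassium phosphate (pH 7.4) with 0.4 mg/ml microsomal protein. Flutamide was 0.025–0.75 mM, or 0.005–0.75 mM for human jejunum. Rodent microsomes were pooled from 3 male SD rats or 5 male C57BL/6J mice. CLint is Vmax/Km, or the initial slope when Km was high; for Hill fits, CLmax. Triplicate determinations.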
# [15] = target: T3, Arylacetamide deacetylase; assay: Activity of AADAC in human jejunum microsome; format: ADME; settings: microsomes
# Summary of the method: (§3)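 Hydrolase activity of tissue microsomes in 0.2 ml mixtures of 100 mM potassium phosphate (pH 7.4). Microsomal protein: 0.4 mg/ml for flutamide (0.025–0.75 mM) and phenacetin (0.05–4 mM); 0.5 mg/ml for rifampicin (0.005–1 mM). Products measured were FLU-1, p-phenetidine and 25-deacetylrifampicin, within linear ranges. Three independent experiments.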
# [16] = target: T3, Arylacetamide deacetylase; assay: Inhibition of AADAC in human jejunum microsome
# Summary of the method: (§4)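 Flutamide hydrolysis to FLU-1 by pooled human jejunum (n = 10) or single-donor human renal microsomes at 0.4 mg/ml in 100 mM potassium phosphate (pH 7.4). Flutamide was 0.005–0.75 mM (jejunum) or 0.025–0.75 mM (kidney). Kinetics were fitted to the substrate inhibition equation, combined with Michaelis-Menten for jejunum. Triplicate determinations.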
# [17] = target: T3, Arylacetamide deacetylase; assay: Activity of AADAC in human liver microsome; format: ADME; settings: microsomes; summary of the method: as §3
# [18] = Intrinsic clearance in mouse kidney microsome at 0.025 to 0.75 mM; format: ADME; settings: kidney microsomes; summary of the method: as §2
# [19] = target: T3, Arylacetamide deacetylase; assay: Activity of AADAC in human kidney microsome; format: ADME; settings: microsomes; summary of the method: as §3
# [20] = Intrinsic clearance in human Liver microsome at 0.025 to 0.75 mM; format: ADME; settings: liver microsomes, read-out: CLH; summary of the method: as §2
# [21] = Intrinsic clearance in rat lung microsome at 0.025 to 0.75 mM; format: ADME; settings: lung microsomes; summary of the method: as §2
# [22] = Intrinsic clearance in mouse Liver microsome at 0.025 to 0.75 mM; format: ADME; settings: liver microsomes, read-out: CLH; summary of the method: as §2
# [23] = Intrinsic clearance in human jejunum microsome at 0.005 to 0.75 mM; format: ADME; settings: jejunum microsomes; summary of the method: as §2
# [24] = Intrinsic clearance in human kidney microsome at 0.025 to 0.75 mM; format: ADME; settings: kidney microsomes; summary of the method: as §2
# [25] = Intrinsic clearance in rat kidney microsome at 0.025 to 0.75 mM; format: ADME; settings: kidney microsomes; summary of the method: as §2
# [26] = Intrinsic clearance in mouse jejunum microsome at 0.005 to 0.75 mM; format: ADME; settings: jejunum microsomes
# [27] = target: T3, Arylacetamide deacetylase; assay: Inhibition of AADAC in human kidney microsome; summary of the method: as §4
# [28] = target: T1, Arylacetamide deacetylase; assay: Activity of AADAC in mouse lung microsome; format: ADME; settings: microsomes; summary of the method: as §3
# [29] = Intrinsic clearance in rat jejunum microsome at 0.005 to 0.75 mM; format: ADME; settings: jejunum microsomes
# [30] = target: T3, Arylacetamide deacetylase; assay: Inhibition of AADAC in human liver microsome
# [31] = Intrinsic clearance in human Liver microsome at 0.05 to 1 mM; format: ADME; settings: liver microsomes, read-out: CLH
# [32] = Intrinsic clearance in mouse Liver microsome at 0.05 to 1 mM; format: ADME; settings: liver microsomes, read-out: CLH
# [33] = target: T3, Arylacetamide deacetylase; assay: Inhibition of human recombinant AADAC
# [34] = Intrinsic clearance in human jejunum microsome at 0.05 to 1 mM; format: ADME; settings: jejunum microsomes
structure (smiles),measurement,setting,value
CCOc1ccc(NC(C)=O)cc1 [PHENACETIN],microsomal CLint at up to 4000 µM,[1],4 µL/min/mg
same,microsomal CLint at up to 4000 µM,[2],0.2 µL/min/mg
same,microsomal CLint at up to 4000 µM,[3],0.1 µL/min/mg
same,microsomal CLint at up to 4000 µM,[4],0.1 µL/min/mg
same,CL,[5],0.4 µL/min/mg
same,Vmax/Km,[6],5.7 uL/min/U
same,microsomal CLint at up to 4000 µM,[7],0.1 µL/min/mg
same,Vmax/Km,[8],2.2 uL/min/U
same,microsomal CLint at up to 4000 µM,[9],0.4 µL/min/mg
same,microsomal CLint at up to 4000 µM,[10],0.1 µL/min/mg
same,microsomal CLint at up to 4000 µM,[11],1.3 µL/min/mg
same,CLH,Liver microsome,1.1 µL/min/mg
same,CL,[12],0.2 µL/min/mg
same,Vmax/Km,[13],3.5 uL/min/U
CC(C)C(=O)Nc1ccc([N+](=O)[O-])c(C(F)(F)F)c1 [FLUTAMIDE],microsomal CLint at up to 750 µM,[14],1.4 µL/min/mg
same,S50,[15],0.2 mM
same,Ki,[16],14 µM
same,Vmax,[17],1.9 nmol/min/mg
same,microsomal CLint at up to 750 µM,[18],0.6 µL/min/mg
same,S50,[19],2.1 mM
same,microsomal CLint at up to 750 µM,[20],1.8 µL/min/mg
same,microsomal CLint at up to 750 µM,[21],0.1 µL/min/mg
same,microsomal CLint at up to 750 µM,[22],1.2 µL/min/mg
same,microsomal CLint at up to 750 µM,[23],12.9 µL/min/mg
same,microsomal CLint at up to 750 µM,[24],1.2 µL/min/mg
same,microsomal CLint at up to 750 µM,[25],0.2 µL/min/mg
same,microsomal CLint at up to 750 µM,[26],0.2 µL/min/mg
same,Ki,[27],0.6 µM
same,Vmax,[28],0 nmol/min/mg
same,microsomal CLint at up to 750 µM,[29],0.2 µL/min/mg
CO[C@H]1/C=C/O[C@@]2(C)Oc3c(C)c(O)c4c(O)c(c(/C=N/N5CCN(C)CC5)c(O)c4c3C2=O)NC(=O)/C(C)=C\C=C\[C@H](C)[C@H](O)[C@@H](C)[C@@H](O)[C@@H](C)[C@H](OC(C)=O)[C@@H]1C [RIFAMPIN],Ki,[30],200 µM
same,Ki,[16],700 µM
same,microsomal CLint at up to 1000 µM,[31],0.7 µL/min/mg
same,microsomal CLint at up to 1000 µM,[32],0.2 µL/min/mg
same,Ki,[33],300 µM
same,microsomal CLint at up to 1000 µM,[34],0.7 µL/min/mg
